Shown are actives, neighbours in structure and some others; about 1.1% of the full set was active somewhere.
HMGR II inh – inhibitors of E. faecalis class II HMGR, primary screen, biochemical, Enterococcus faecalis; 190,000 compounds, 0.41% hits; purified E. faecalis HMGR, NADPH absorbance 340 nm kinetic; inhibition, % at 10 µM; HMG-CoA reductase (Enterococcus faecalis, mvaE);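 active = inhibition above a set limit, the median over all tested compounds plus 3 SD, cut at about 9.5% in these data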;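 also: enzyme runs in reverse so mevalonate oxidation gives rising NADPH absorbance; 0% = complete reaction with DMSO and 100% = background rate lacking mevalonate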
PMI activator – activators of human PMI, primary screen, biochemical, fluorescence intensity, near-Km mannose 6-phosphate; Mannose-6-phosphate isomerase (Homo sapiens), P34949; activation factor at 20 µM; 190,000 compounds, 0.005% hits; purified human PMI, coupled resazurin fluorescence, 20 min; active compounds read high; 1 = vehicle control, 0 substrate-free wells;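 active = activation factor of 2 or more at 20 µM, relative to plate controls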
Rad51 HR inh – human RAD51 strand exchange inhibitors, primary screen, biochemical, fluorescence; DNA repair protein RAD51 homolog 1 (Homo sapiens), Q06609; hRad51 DNA strand exchange, fluorescence dequenching; inhibition, % at 10 µM; 200,000 compounds, 0.085% hits; AID 1385, 2008;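 active = inhibition above 40% at the single screening dose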;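 also: 0% = DMSO control wells and 100% = blanks with heterologous ssDNA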
Target sequence (Q06609 whole entry, looked up): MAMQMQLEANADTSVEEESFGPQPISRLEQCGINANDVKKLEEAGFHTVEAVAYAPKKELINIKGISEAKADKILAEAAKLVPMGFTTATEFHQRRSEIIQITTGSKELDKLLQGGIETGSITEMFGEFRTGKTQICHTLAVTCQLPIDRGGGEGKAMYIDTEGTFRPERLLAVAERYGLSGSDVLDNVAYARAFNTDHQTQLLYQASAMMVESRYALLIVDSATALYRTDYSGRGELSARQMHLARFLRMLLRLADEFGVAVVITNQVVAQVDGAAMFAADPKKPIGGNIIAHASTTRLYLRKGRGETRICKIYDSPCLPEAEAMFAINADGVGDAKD
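material = hRad51 filaments on single-stranded DNA | reagent = Donor/quencher-labelled 47-bp dsDNA substrate | compound = 10 µM final, single point | schedule = strand-exchange reaction 15 min at room temperature | measured by = fluorescein emission 520 nm, excitation 485 nm | read-out basis = % inhibition versus plate control and blank means | benchmarks = plate controls and plate blanks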
PMI act satM6P – human PMI activators, high substrate, primary screen, biochemical, fluorescence intensity, near-saturating mannose 6-phosphate. 190,000 compounds, 0.34% hits. activation factor at 20 µM. AID 1216, 2008. coupled PMI enzyme assay, resazurin fluorescence, 20 min; active compounds read high; 1 = untreated enzyme, 0 = substrate-free blank. Mannose-6-phosphate isomerase (Homo sapiens), P34949;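 active = activation factor of 2 or more at 20 µM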
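Material: human phosphomannose isomerase with PGI, G6PDH, diaphorase coupling enzymes / Reagent: Man-6-P substrate 1.0 mM / Dosing: single compound dose of 20 µM, 1% DMSO final / Incubation: enzyme reaction with compound 20 min at room temperature / Signal: resorufin fluorescence (Ex 544/Em 590 nm) from resazurin via diaphorase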
Calpain2 inh – inhibitors of pig calpain II, primary screen, biochemical, fluorogenic peptide substrate, 1536-well | purified calpain II, 30 min | inhibition, % at 16 µM | 220,000 compounds, 0.37% hits | AID 1236, 2008;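 active = inhibition above about 50%, limit read from the data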
* marks the source's active call; other numbers are inactive results.

For CN(Cc1ccc(F)cc1)C(=O)c1ccc2c(c1)NC(=O)CS2 the results were HMGR II inh 11.8*, PMI activator 0.9, Rad51 HR inh 6.1, PMI act satM6P 0.9 and Calpain2 inh -8.6.
`Cc1c(NS(=O)(=O)c2ccc(S(=O)(=O)c3ccccc3)s2)c(=O)n(-c2ccccc2)n1C` gave Rad51 HR inh -2.2 and Calpain2 inh 15.8.
O=C1c2ccccc2C(=O)N1CCCCSc1nnnn1-c1ccccc1 was read as HMGR II inh 1.1, PMI activator 1, Rad51 HR inh 7.5, PMI act satM6P 1 and Calpain2 inh 54.0*.
Screening CC(=O)N(C)c1nc(N)n(-c2ccccc2)n1 returned HMGR II inh 15.9*, PMI activator 1.1, Rad51 HR inh -0.3, PMI act satM6P 1.1 and Calpain2 inh -12.2.
For Nc1ccccc1SC1CC(=O)N(c2ccccc2Cl)C1=O (stereo not given) the results were Rad51 HR inh 18.5 and Calpain2 inh 7.5.
For COc1ccc([N+](=O)[O-])cc1N(CC(=O)Nc1ccccc1C(=O)NC(C)C)S(C)(=O)=O the results were HMGR II inh -0.6, PMI activator 1, Rad51 HR inh -11.8, PMI act satM6P 1.1 and Calpain2 inh -12.5.
Cc1noc(C)c1COC(=O)CNC(=O)c1cccc(F)c1 was read as HMGR II inh -6.4, PMI activator 1.1, Rad51 HR inh -3.0, PMI act satM6P 1.1 and Calpain2 inh 59.5*.
O=C(c1ccc(Cl)cc1Cl)N1CCC(c2nc3c(nnn3Cc3ccco3)c(=O)[nH]2)CC1 was read as HMGR II inh -1.1, PMI activator 0.9, Rad51 HR inh -3.7, PMI act satM6P 0.9 and Calpain2 inh 70.4*.
Cc1ccc(C(=O)N2CC(C)OC(C)C2)cc1[N+](=O)[O-] (stereo not given) was read as HMGR II inh -4.9, PMI activator 1, Rad51 HR inh 7.3, PMI act satM6P 1 and Calpain2 inh 6.0.
For CCN(CC)S(=O)(=O)c1cc(C(=O)O)ccc1OC the results were Calpain2 inh 1.5.
`CCOC(=O)N1CCN(C(=O)CSc2ccc(-c3cccnc3)nn2)CC1` gave HMGR II inh 10.3*, PMI activator 1.1, Rad51 HR inh -4.2, PMI act satM6P 1.1 and Calpain2 inh -17.0.
Screening Cc1[nH]nc2c1C(=O)CCC2 returned HMGR II inh -2.9, PMI activator 1, Rad51 HR inh 85.6*, PMI act satM6P 1 and Calpain2 inh -28.1.
CCCCN(CC)CCCNC(=S)Nc1ccc2nc3n(c(=O)c2c1)CCCCC3 was read as HMGR II inh 0.4, PMI activator 0.8, Rad51 HR inh -38.0, PMI act satM6P 0.9 and Calpain2 inh 64.8*.
For Cc1ccc(NCC(=O)N/N=C/c2c[nH]c3ccccc23)cc1 the results were HMGR II inh -9.3, PMI activator 1, Rad51 HR inh 15.1, PMI act satM6P 1 and Calpain2 inh 70.0*.
For Cn1c(SCC(=O)Nc2ccccc2F)nnc1-c1cc2ccccc2o1 the results were HMGR II inh 2.4, PMI activator 0.9, Rad51 HR inh -2.4, PMI act satM6P 0.9 and Calpain2 inh -17.1.
For CCc1ccc(/C=C/C(=O)c2cc(Br)ccc(=O)c2O)cc1 the results were HMGR II inh -1.2, PMI activator 1.5, Rad51 HR inh -6.5, PMI act satM6P 1.9 and Calpain2 inh -80.3.
Cn1c(=S)[nH]c2ccccc21 was read as HMGR II inh 1.8, PMI activator 1.1, Rad51 HR inh -3.5, PMI act satM6P 1.1 and Calpain2 inh -15.7.
`Cc1c(NC2=NC(C)(C)Cc3ccccc32)c(=O)n(-c2ccccc2)n1C` gave HMGR II inh 11.4*, PMI activator 1, Rad51 HR inh -3.1, PMI act satM6P 1 and Calpain2 inh -8.6.
Screening CC1(C)CC(=O)C2=C(C1)N(c1ccc(F)cc1)C(=O)CC2c1ccccc1 (stereo not given) returned HMGR II inh 1.1, PMI activator 0.9, Rad51 HR inh 6.8, PMI act satM6P 0.9 and Calpain2 inh -28.9.
For CCOC(=O)c1c(Cc2ccccc2)c[nH]c1C the results were HMGR II inh -6.0, PMI activator 1.2, Rad51 HR inh -16.1, PMI act satM6P 0.9 and Calpain2 inh 2.9.
COc1ccc(CC(=O)Nc2nnc(C)s2)cc1 was read as HMGR II inh -9.8, PMI activator 0.9, Rad51 HR inh 1.7, PMI act satM6P 1 and Calpain2 inh -6.5.
`CCSC1=NCCN1C(=O)c1ccc(S(=O)(=O)N(C)C)cc1` gave HMGR II inh -2.8, PMI activator 0.9, Rad51 HR inh 41.1*, PMI act satM6P 0.9 and Calpain2 inh -3.1.
`CCOC(=O)C1=C(COc2ccc(F)cc2Cl)NC(=O)NC1c1cc(C)ccc1C` (stereo not given) gave HMGR II inh 23.9*, PMI activator 1.1, Rad51 HR inh -6.2, PMI act satM6P 1 and Calpain2 inh 37.4.
Screening O=[N+]([O-])c1ccc(-n2cnc3ccccc32)c([N+](=O)[O-])c1 returned HMGR II inh 1.1, PMI activator 1, PMI act satM6P 0.8 and Calpain2 inh 23.2.
Screening CCN(CC)CCNC(=O)C(=O)NCC1OCCN1C(=O)c1ccc2c(c1)OCO2 (stereo not given) returned HMGR II inh 19.1*, PMI activator 1.1, Rad51 HR inh 1.0, PMI act satM6P 1.1 and Calpain2 inh -0.1.
Screening C#CCn1c(-c2cccs2)nc2ccccc21 returned HMGR II inh 14.2*, Rad51 HR inh 13.3 and Calpain2 inh -141.7.
`O=C1NC2(CCC3(CC2)OCCO3)NN1c1ccccc1` gave HMGR II inh 0.4, PMI activator 1.6, Rad51 HR inh 3.4, PMI act satM6P 2.3* and Calpain2 inh -2.6.
CCOC(=O)C1=C(C)NC2=C(C(=O)CC(C)(C)C2)C1c1ccc(O)c(OCC)c1 (stereo not given) was read as Rad51 HR inh -21.5 and Calpain2 inh 9.4.
COc1ccc(C)cc1NC(=O)c1ccccc1NS(=O)(=O)c1ccc(Cl)s1 was read as HMGR II inh 1.4, PMI activator 0.9, Rad51 HR inh -20.5, PMI act satM6P 0.8 and Calpain2 inh 4.6.
`Cc1ccc(S(=O)(=O)NNc2ccccc2)c(C)c1` gave HMGR II inh -1.1, PMI activator 1.7, PMI act satM6P 2.7* and Calpain2 inh -8.7.
`CC1(C)CCC23CC[C@]4(C)C(OC2=O)(C3C1)[C@H]1O[C@H]1C1[C@@]2(C)CC[C@@H](O)C(C)(C)C2CC[C@]14C` (stereo not given in full) gave Rad51 HR inh 4.8.

Source: PubChem
